Results reported in publication PMC12034291 (International Journal of Nanomedicine, 2025).
≈ marks a conversion by molar mass, not a printed value. Entries after “also recorded” stand apart in the source; their conditions may differ.

Key:
FLT4 protein = assay: Surface plasmon resonance; assay type: binding; conditions: TMVP1 10 mg/mL; FLT4 protein 0.6 mg/mL on CM5 chip
Summary of the method: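 SPR on a […]. Recombinant FLT4 protein (0.6 mg/mL) was coupled directly to a CM5 chip as the solid phase. The peptide (10 mg/mL) was run as analyte in the mobile phase. The maximum binding response within 150 s was recorded in RU, where 1 RU = 1 pg/mm² surface change.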

[1] = system: FLT4 protein (U87 and U373 cells); assay: Fluorescent peptide in vitro binding / colocalization with FLT4; assay type: cell-based, human; conditions: FAM-labeled TMVP1; confocal, green and red light brightness 110
U87 cells = assay: CCK-8 cytotoxicity assay, U87 cells; assay type: cell-based, human
Summary of the method: (§1)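 CCK-8 viability assay in cells grown in high-glucose DMEM with 10% FBS at 37°C, 5% CO2. Peptide alone was tested at 0, 15, 30, 60 and 120 μg/mL in medium with 10% serum. Blank wells received medium only. Because the test material carries a fluorescent label, parallel wells without CCK-8 gave a D(450) background, which was subtracted. Viability (%) = (experimental − blank)/(control − blank) × 100. Three independent repeats, mean ± SD, t-test/one-way ANOVA.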

HEB cells = assay: CCK-8 cytotoxicity assay, HEB cells; assay type: cell-based, human; conditions: TMVP1 0, 15, 30, 60, 120 μg/mL, P>0.05
Summary of the method: as §1

[2] = UV-visible spectrophotometry of TMVP1 coupling rate; assay type: physicochemical; conditions: FAM-labeled TMVP1
Summary of the method: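 Coupling efficiency of the FAM-labelled peptide to liposomes was measured by UV-visible absorbance at 456 nm, before and after coupling. Coupling rate = (absorbance decrease)/(absorbance before coupling) × 100%. Liposome-bound peptide concentration was estimated from this rate.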

FLT4 = conditions: cited from earlier work
[3] = cited from earlier work
[4] = after combining with nanoprobes; cited from earlier work

| binding affinity to FLT4 (in words) (FLT4 protein) | absorbance after coupling TMVP1 ([2]; 456 nm) | absorbance before coupling TMVP1 ([2]; 456 nm) | TMVP1 coupling rate ([2]; absorbance at 456 nm, (absorbance decrease before and after coupling)/(absorbance before coupling) × 100%) | TMVP1 concentration (from coupling rate) ([2]; estimated from coupling rate) | Compound | fluorescence intensity, U87 versus U373 cell line [1] | cytotoxicity of peptide alone towards U87 cells (U87 cells; CCK-8, U87 cells, TMVP1 0, 15, 30, 60, 120 μg/mL, P>0.05) | biological toxicity of peptide alone to HEB cells (HEB cells) | binding speed to FLT4 versus traditional monoclonal antibodies (FLT4) | immunogenicity versus traditional monoclonal antibodies [3] | biocompatibility and in vivo stability [4] | IC50 (U87 cells; Homo sapiens, U-87 MG, read-out: IC50 (cytotoxicity)) |
| --- | --- | --- | --- | --- | --- | --- | --- | --- | --- | --- | --- | --- |
| strong binding affinity | 0.069 | 0.296 | 76.68% | around 0.153 mg/mL | LARGR [TMVP1] | the fluorescence intensity in the U87 cell line was higher than in the U373 cell line | did not show significant cytotoxicity towards U87 cells; also recorded: no significant biological toxicity | no significant biological toxicity | faster binding speed | lower immunogenicity than traditional monoclonal antibodies | good biocompatibility and in vivo stability | – |
| – | – | – | – | – | Cn1nnc2c(C(N)=O)ncn2c1=O [TMZ, Temozolomide, reference compound] | – | – | – | – | – | – | 48.4 µg/mL (≈ 249 µM) |
